The test system of data set [1] is human red blood cells. Nature of the data set: micro-RNA mir-16 release from red blood cells. Type of data set: cell-based. Conditions: pH 5.4; 5 μM peptide, human RBCs, 37 °C, mir-16 by stem-loop qPCR on supernatant. For orientation: In qPCR the cycle at which signal appears reflects the starting amount.
The test system of data set [2] is human red blood cells. Put plainly: ATP release from red blood cells. The format is cell-based. Conditions: 5 μM peptide, human RBCs, 37 °C, ATPLite kit on supernatant.
The nature of data set [3]: Sedimentation equilibrium analytical ultracentrifugation in aqueous buffer. Type of data set: physicochemical. Conditions: for apparent MW, AUC single-species fit: 150 mM NaCl, 25 °C, 35-50 krpm, global fit; for apparent MW, AUC single-species fit / aggregation state (apparent MW/peptide MW), AUC / –log(Kdissociation), monomer–hexamer equilibrium, AUC: 100 μM peptide; for –log(Kdissociation), monomer–hexamer equilibrium, AUC: error = SD of fit.

A short description of data set [4]: Size-exclusion chromatography, association state in aqueous buffer. Conditions: for apparent molecular weight, SEC: 150 mM NaCl, Superdex 75, 25 °C, 100 μM peptide. The format is physicochemical. On the technique in general: Size exclusion chromatography separates by hydrodynamic size, large species first.
Data set [5] is described as follows: Circular dichroism thermal denaturation. The format is physicochemical. The note with it: for [PSPF-EKG] at 50% folded and 300 K: calculated from the CD fit; for Tm of thermal denaturation by CD: reference concentration 4 μM.
A short description of data set [6]: AUC self-association in C-14 betaine micelles. The format is physicochemical. The note with it: 8 mM C-14 betaine, pH 7.4 and 5.5, peptide/betaine 1:50, 1:100, 1:200. In a few lines: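 Sedimentation equilibrium run at 25 °C at 35, 40, 45 and 50 krpm. Test compound was dissolved in C-14 betaine micelles in 150 mM NaCl and 50 mM sodium phosphate. D2O was added to match micelle density: 17% at pH 7.4 and 22% at pH 5.5. Data were fitted by single-species and monomer–trimer equilibrium models.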

As for “WSDLAKA LSDLAKA LSDLAKA LSDLAKA [PSPF-DKA]”, in the data set with human red blood cells [1], the “% miRNA at 5 μM, RBC lysis assay” value is reported as 0.79 % relative to Triton X-100 controls. For the same substance, the results for the “% ATP at 5 μM, RBC lysis assay” value in the data set with human red blood cells [2] (pH 5.4) and with human red blood cells [2] (pH 7.5) were 5.79 % relative to Triton X-100 controls and 4.64 % relative to Triton X-100 controls, respectively.
As to “WSDLAKG LSDLAKG LSDLAKG LSDLAKG [PSPF-DKG]”, the “apparent MW, AUC single-species fit” value in data set [3] (pH 5.5, 50 mM MES) is reported as 24 000 Da. In addition, in data set [3] (pH 7.4), the “association state n suggested by AUC single-species fitting” value worked out at 6; the “aggregation state (apparent MW/peptide MW), AUC” value is reported as 6.0; the “–log(Kdissociation), monomer–hexamer equilibrium, AUC” value was found to be 28.7 ± 0.4. In data set [3] (pH 7.4, 50 mM Tris), the “apparent MW, AUC single-species fit” value is 17 000 Da. In the data set with human red blood cells [1], the “% miRNA at 5 μM, RBC lysis assay” value was 7.47 % relative to Triton X-100 controls. Further, the “% ATP at 5 μM, RBC lysis assay” value in the data set with human red blood cells [2] (pH 5.4) is listed as 24.1 % relative to Triton X-100 controls. In addition, in the data set with human red blood cells [2] (pH 7.5), the “% ATP at 5 μM, RBC lysis assay” value is 7.54 % relative to Triton X-100 controls. For the same substance, the “aggregation state n (apparent MW fold over single peptide MW), SEC” value in data set [4] (pH 5.5) is on record as “only a poorly defined peak”.
In the case of “WSELAQG LSELAQG LSELAQG LSELAQG [PSPF-EQG]”, the “% miRNA at 5 μM, RBC lysis assay” value in the data set on human red blood cells [1] is reported as 2.64 % relative to Triton X-100 controls. For the same substance, the entries for the “% ATP at 5 μM, RBC lysis assay” value in the data set on human red blood cells [2] (pH 5.4) and in the data set on human red blood cells [2] (pH 7.5) were 9.52 % relative to Triton X-100 controls and 3.36 % relative to Triton X-100 controls, respectively.
With “WSDLAQA LSDLAQA LSDLAQA LSDLAQA [PSPF-DQA]”, in the data set on human red blood cells [2] (pH 7.5), the “% ATP at 5 μM, RBC lysis assay” value is on record as 3.81 % relative to Triton X-100 controls.
On to “WSHLAQG LSHLAQG LSHLAQG LSHLAQG [PSPF-HQG]”, for which the “% miRNA at 5 μM, RBC lysis assay” value with human red blood cells [1] is on record as 0.64 % relative to Triton X-100 controls. For the same substance, in the data set with human red blood cells [2] (pH 7.5), the “% ATP at 5 μM, RBC lysis assay” value is 5.69 % relative to Triton X-100 controls.
Consider “WSDLAQG LSDLAQG LSDLAQG LSDLAQG [PSPF-DQG]”, for which the “% miRNA at 5 μM, RBC lysis assay” value in the data set with human red blood cells [1] is recorded as 0.16 % relative to Triton X-100 controls. For the same substance, the “% ATP at 5 μM, RBC lysis assay” value was 8.61 % relative to Triton X-100 controls with human red blood cells [2] (pH 5.4) and 3.21 % relative to Triton X-100 controls in the data set with human red blood cells [2] (pH 7.5).
Take “WSHLAKA LSHLAKA LSHLAKA LSHLAKA [PSPF-HKA]”: the “% miRNA at 5 μM, RBC lysis assay” value in the data set on human red blood cells [1] is recorded as 0.02 % relative to Triton X-100 controls. Besides, the “% ATP at 5 μM, RBC lysis assay” value is given as 5.7 % relative to Triton X-100 controls with human red blood cells [2] (pH 5.4) and 0.93 % relative to Triton X-100 controls with human red blood cells [2] (pH 7.5).
For the substance “WSELAQA LSELAQA LSELAQA LSELAQA [PSPF-EQA]”, the “% miRNA at 5 μM, RBC lysis assay” value in the data set with human red blood cells [1] was 0.02 % relative to Triton X-100 controls. Moreover, the “% ATP at 5 μM, RBC lysis assay” value in the data set on human red blood cells [2] (pH 5.4) is given as 3.61 % relative to Triton X-100 controls; with human red blood cells [2] (pH 7.5) it was 3.69 % relative to Triton X-100 controls.
As to “WSHLAKG LSHLAKG LSHLAKG LSHLAKG [PSPF-HKG]”, the “% miRNA at 5 μM, RBC lysis assay” value in the data set on human red blood cells [1] was 0.44 % relative to Triton X-100 controls. Also, the “% ATP at 5 μM, RBC lysis assay” value in the data set with human red blood cells [2] (pH 7.5) was 32.1 % relative to Triton X-100 controls.
For “WSELAKA LSELAKA LSELAKA LSELAKA [PSPF-EKA]”, the “% miRNA at 5 μM, RBC lysis assay” value with human red blood cells [1] was 0.21 % relative to Triton X-100 controls. Moreover, the “% ATP at 5 μM, RBC lysis assay” value with human red blood cells [2] (pH 5.4) is listed as 3.66 % relative to Triton X-100 controls; in the data set with human red blood cells [2] (pH 7.5) it was 2.02 % relative to Triton X-100 controls.
Regarding “WSHLAQA LSHLAQA LSHLAQA LSHLAQA [PSPF-HQA]”, the “% miRNA at 5 μM, RBC lysis assay” value with human red blood cells [1] is given as 1.43 % relative to Triton X-100 controls. Besides, the “% ATP at 5 μM, RBC lysis assay” value with human red blood cells [2] (pH 7.5) is listed as 6.17 % relative to Triton X-100 controls.
On to “WSELAKG LSELAKG LSELAKG LSELAKG [PSPF-EKG]”, for which the “decrease of Tm from pH 7.4 to pH 5.5” value in data set [5] (CD thermal denaturation) is given as 5.6 K. Besides, the figures for the “[PSPF-EKG] at 50% folded and 300 K” value in data set [5] (pH 5.5) and in data set [5] (pH 7.4) were 0.31 µM and 0.14 µM, respectively. Moreover, the “Tm of thermal denaturation by CD” value in data set [5] (pH 5.5) came to 333.4 ± 0.1 K; in data set [5] (pH 7.4), 339.0 ± 0.1 K. Also, the “increase of free energy of the helical bundle as pH decreases from 7.4 to 5.5” value in data set [3] (AUC) is recorded as 0.7 kcal/mol peptide. Further, the “association state n suggested by AUC single-species fitting” value in data set [3] (pH 5.5) and in data set [3] (pH 7.4) was 6 throughout. For the same substance, the “apparent MW, AUC single-species fit” value is 16 000 Da in data set [3] (pH 5.5, 50 mM MES) and 18 000 Da in data set [3] (pH 7.4, 50 mM Tris). Also, the entries for the “aggregation state (apparent MW/peptide MW), AUC” value in data set [3] (pH 5.5) and in data set [3] (pH 7.4) were 5.5 and 6.2, respectively. Moreover, the entries for the “–log(Kdissociation), monomer–hexamer equilibrium, AUC” value in data set [3] (pH 5.5) and in data set [3] (pH 7.4) were 24.8 ± 0.1 and 28.0 ± 0.4, respectively. For the same substance, the “self-association in detergent micelles” value in data set [6] was “weakly associates in detergent micelles”. Also, the figures for the “% ATP at 5 μM, RBC lysis assay” value in the data set on human red blood cells [2] (pH 5.4) and in the data set with human red blood cells [2] (pH 7.5) were 27.3 % relative to Triton X-100 controls and 3.38 % relative to Triton X-100 controls, respectively. Besides, the “apparent molecular weight, SEC” value is 15 000 Da in data set [4] (pH 5.5, 50 mM MES) and 19 000 Da in data set [4] (pH 7.4, 50 mM Tris).

The values are drawn from paper PMC4843813 (ACS chemical biology, 2015).
